Compound activity from PubChem BioAssay.
Sampled rows, rich in hits. Any-hit rate of the full collection: about 3.8%.
hERG rescue – compounds protecting human hERG from proarrhythmic drug block. CHO-hERG, FluxOR thallium flux, dofetilide IC70 present. 0.51% of 310,000 active. AID 1511. activation (rescue from dofetilide block), less the hit threshold, % at 10 µM. Q12809;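 active means activation above the mean of controls blocked by dofetilide plus 5 SD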;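 further: thallium influx through hERG after potassium depolarization seen as dye fluorescence rise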
KCNK3 inh – human KCNK3 channel inhibition, primary screen. O14649. CHO-KCNK3 thallium flux, FluxOR fluorescence; active compounds read low. B-score at 10 µM. 0.84% of 340,000 active. AID 602410;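 active means B-score under library mean minus 4 SD, starting fluorescence ratio at most library mean plus 5 SD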;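 further: more negative B-score means stronger inhibition of thallium flux through KCNK3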
Target sequence (O14649 whole entry, looked up): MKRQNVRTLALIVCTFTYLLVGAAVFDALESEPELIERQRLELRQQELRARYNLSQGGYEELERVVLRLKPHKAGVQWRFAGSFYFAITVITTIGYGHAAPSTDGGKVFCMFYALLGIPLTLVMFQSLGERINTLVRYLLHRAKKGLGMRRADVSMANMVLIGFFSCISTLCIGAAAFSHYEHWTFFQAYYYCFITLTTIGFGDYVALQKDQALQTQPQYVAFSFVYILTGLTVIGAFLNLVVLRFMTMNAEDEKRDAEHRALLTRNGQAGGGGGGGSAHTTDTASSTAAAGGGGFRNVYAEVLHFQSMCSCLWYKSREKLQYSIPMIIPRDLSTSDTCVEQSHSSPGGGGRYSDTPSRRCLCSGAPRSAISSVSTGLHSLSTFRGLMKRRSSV
KCNK9 block – blocks the human KCNK9 two-pore domain potassium channel; HEK293 KCNK9, FluxOR thallium flux fluorescence; active compounds read low; B-score at 10 µM; 1.2% of 310,000 active; AID 488922;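 active means ratio B-score over 3 SD below the library mean, with starting fluorescence within 5 SD of its mean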;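 further: negative B-score means less thallium flux so channel inhibition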
KCNQ1 block – inhibitors of human KCNQ1 potassium channel. P51787. CHO-K1 KCNQ1, FluxOR thallium flux fluorescence; active compounds read high. B-score at 10 µM. 1.3% of 310,000 active;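 active means compounds whose thallium flux B-score, printed positive for inhibition, exceeds three library SD while starting fluorescence stays within three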;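 further: channel opened by potassium depolarization with thallium stimulus after 20 min compound exposure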
KCNQ1 act – human KCNQ1 channel potentiation or activation; P51787; CHO-K1 KCNQ1, thallium flux FluxOR fluorescence; active compounds read high; B-score at 10 µM; 0.35% of 310,000 active; AID 2648;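 active means fluorescence ratio B-score, a plate-corrected score, at least three library SD, with initial intensity B-score within 5 SD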
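assay system = CHO-K1 cells stably expressing KCNQ1 | medium = assay buffer, equal DMSO in all wells | timing = 37 °C overnight plating, 90-min dark dye load, 20-min compound pretreatment | measured by = kinetic FluxOR thallium fluorescence, 10-s 1-Hz baseline, 110-s post-stimulus read | measure = fluorescence change relative to baseline, converted to B score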
Kir21 inh – blocks the mouse Kir2.1 inward-rectifier potassium channel; P35561; AID 1672; B-score at 10 µM; 0.85% of 310,000 active; HEK293-Kir2.1, FluxOR thallium flux fluorescence; active compounds read low;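 active means fluorescence ratio B-score at or below minus 3 SD of library scores, with starting-brightness B-score within 2 SD, cut at about -4.2 in these data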;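 further: channel flux triggered by added potassium and thallium sulfate stimulus; B-score of peak minus minimum fluorescence over baseline after thallium stimulus; more negative B-score means stronger Kir2.1 block with less thallium influx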
KCNK9 inh conf – human KCNK9 inhibitor confirmation; shares compounds with KCNK9 block; 43% of 4,900 active; HEK293 KCNK9 cells, FluxOR thallium flux fluorescence; inhibition, % at 10 µM;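 active means thallium signal inhibited by more than 5 SD of the compound-free buffer control wells, on both duplicate plates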
Kir21 sel – tests whether KCNK9 modulators also affect mouse Kir2.1; shares compounds with KCNK9 block; Kir2.1 cells, FluxOR thallium flux fluorescence; inhibition, % at 10 µM; 4% of 4,900 active; AID 492993;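 active means thallium signal drop more than 5 SD beyond the mean of the no-compound control wells, seen in both duplicate plates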;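 further: signal is fluorescence rise after thallium addition divided by baseline fluorescence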
KCNK9 uninduced – second counter-screen for KCNK9 modulators: effect in non-induced cells; 40% of 4,900 active; AID 492997; non-induced KCNK9-HEK293, FluxOR thallium flux; inhibition, % at 10 µM; shares compounds with KCNK9 block;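 active means thallium signal drop beyond 5 SD of the untreated control mean, on both duplicate plates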
Large screens that a line does not name were inactive (follow-up assays come after a bar, where shown).

COC(=O)C1=C(c2ccc(S(C)(=O)=O)cc2)C[C@@H]2CC[C@H]1N2C(=O)N1CCOCC1	none
Cc1ncc(CN2CCCC(C(=O)c3cccc(OC(C)C)c3)C2)s1 (configuration not stated)	none | KCNK9 inh conf inactive | Kir21 sel inactive | KCNK9 uninduced inactive
Fc1ccc(C2=CCN(C(c3cccs3)c3nnnn3CCc3ccccc3)CC2)cc1 (configuration not stated)	KCNK9 block -14.4 | KCNK9 inh conf 60.5% | Kir21 sel inactive | KCNK9 uninduced 35.5%
COc1cccc(OC)c1CN1CCCC(C(=O)c2cccc(Cl)c2)C1 (configuration not stated)	none | KCNK9 inh conf inactive | Kir21 sel inactive | KCNK9 uninduced inactive
CC(C)=CCc1c(O)cc2c(c1O)C(=O)CC(c1ccc(O)cc1)O2 (configuration not stated)	KCNK9 block -16.7 | KCNK9 inh conf inactive | Kir21 sel inactive | KCNK9 uninduced inactive
O=C(Cc1ccccc1)Oc1cccc(N2C(=O)CCC2=O)c1	none
CSc1ccc(CN2CCN(Cc3ccccc3Cl)CC2)cc1	Kir21 inh -4.92 | KCNK9 inh conf inactive | Kir21 sel 41.0% | KCNK9 uninduced inactive
C/C(=N\NC(=O)c1ccccc1)c1c(O)n(C2CCCCC2)c(=O)[nH]c1=O	none
CCCCN1CCC(O)(c2ccccc2)C(C(=O)c2ccccc2)C1 (configuration not stated)	none | KCNK9 inh conf inactive | Kir21 sel inactive | KCNK9 uninduced inactive
Clc1ccc(Cn2ccnc2)cn1	none
CCCCNC(=O)c1c(N)n(CCCOC)c2nc3ccccc3nc12	KCNK9 block -8.73 | KCNK9 inh conf inactive | Kir21 sel inactive | KCNK9 uninduced inactive
CCCCn1c(O)c(/C(CC)=N/N2CCCCC2c2cccnc2)c(=O)[nH]c1=S (configuration not stated)	KCNK9 block -18.1 | KCNK9 inh conf 77.5% | Kir21 sel inactive | KCNK9 uninduced 55.5%
Cc1ccc(C2=CCNCC2)cc1	none
Cn1c(O)c(N=Nc2cccc(S(=O)(=O)N3CCOCC3)c2)c(=O)n(C)c1=O	none
COc1ccc(C(=O)C2CCCN(Cc3ccc(F)cc3F)C2)cc1F (configuration not stated)	none | KCNK9 inh conf inactive | Kir21 sel inactive | KCNK9 uninduced inactive
N#CC(Br)Br	none (no result: hERG rescue, KCNK9 block, KCNQ1 block, KCNQ1 act, Kir21 inh)
COc1ccccc1OCCCn1cc(C(=O)c2ccco2)c2ccccc21	KCNK9 block -9.76 | KCNK9 inh conf 32.0% | Kir21 sel inactive | KCNK9 uninduced inactive
COc1ccc(OC)c(CN2CCCC(C(=O)c3sccc3C)C2)c1 (configuration not stated)	none | KCNK9 inh conf inactive | Kir21 sel inactive | KCNK9 uninduced inactive
O=C(c1ccco1)c1cn(Cc2ccc(Cl)cc2)c2ccccc12	KCNK9 block -8.71 | KCNK9 inh conf 56.5% | Kir21 sel inactive | KCNK9 uninduced 37.0%
Cc1ccccc1N1CCN(C2CCCN(C(=O)COc3ccccc3)C2)CC1 (configuration not stated)	none | KCNK9 inh conf inactive | Kir21 sel inactive | KCNK9 uninduced inactive
O=C1NC(=O)C(Nc2ccccc2)C(=O)N1	none (no result: hERG rescue, KCNK9 block, KCNQ1 block, KCNQ1 act, Kir21 inh)
C/C(=N\N1CCCCC1c1cccnc1)c1c(O)n(C2CCCCC2)c(=S)[nH]c1=O (configuration not stated)	KCNK9 block -14 | KCNK9 inh conf 75.0% | Kir21 sel inactive | KCNK9 uninduced 55.5%
CNC(=O)Oc1ccccc1C1CCCCC1	none (no result: hERG rescue, KCNK9 block, KCNQ1 block, KCNQ1 act, Kir21 inh)
CC(C)(C)c1cc(OC(=O)Cc2ccccc2)ccc1O	KCNK9 block -12.4 | KCNK9 inh conf 58.0% | Kir21 sel inactive | KCNK9 uninduced 30.0%
COc1cccc(CC(=O)N(C)C2CCCN(Cc3ccccc3F)C2)c1 (configuration not stated)	none
